Measured values taken from ChEMBL document CHEMBL4715886, “Microwave-assisted efficient synthesis of pyrazole-fibrate derivatives as stimulators of glucose uptake in skeletal muscle cells” (2021).
Calls of active or inactive are those of the source. No cut-off for these calls is given here.

Assays:
L6 [1] = test: Induction of glucose uptake in rat L6 cells harboring GLUT4-myc assessed as glucose uptake at 10 uM relative to control; type: functional
Outline: (§1)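 L6-GLUT4myc rat skeletal muscle cells were exposed once to test compound at 10 µM. Glucose uptake was read and reported as fold increase and as percent stimulation over untreated control.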

[2] = molecular target: T1, Solute carrier family 2, facilitated glucose transporter member 4 (Rattus norvegicus) (UniProt P19357); test: Induction of GLUT4 translocation in rat L6 cells harboring GLUT4-myc assessed as increase in surface level GLUT4myc at 10 uM after 16 hrs; type: cell-based
T1 sequence (whole entry): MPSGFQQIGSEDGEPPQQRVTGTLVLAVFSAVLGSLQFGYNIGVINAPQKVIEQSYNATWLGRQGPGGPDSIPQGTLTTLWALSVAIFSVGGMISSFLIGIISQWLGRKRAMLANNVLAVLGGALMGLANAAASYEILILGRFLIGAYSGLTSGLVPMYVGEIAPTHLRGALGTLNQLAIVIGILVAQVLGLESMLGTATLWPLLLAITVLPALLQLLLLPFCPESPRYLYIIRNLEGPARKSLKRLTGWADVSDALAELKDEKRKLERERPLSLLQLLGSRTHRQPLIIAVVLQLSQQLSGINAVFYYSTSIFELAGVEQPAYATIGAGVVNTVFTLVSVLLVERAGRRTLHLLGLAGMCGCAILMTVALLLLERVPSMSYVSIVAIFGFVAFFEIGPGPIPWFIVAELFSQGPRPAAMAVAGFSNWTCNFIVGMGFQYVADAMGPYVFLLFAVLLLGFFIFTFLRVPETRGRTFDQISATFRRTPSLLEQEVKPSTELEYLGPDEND

L6 [3] = test: Induction of glucose uptake in rat L6 cells harboring GLUT4-myc assessed as fold change in glucose uptake at 10 uM; type: functional; outline: as §1
L6 [4] = test: Induction of glucose uptake in rat L6 cells harboring GLUT4-myc assessed as fold change in glucose uptake at 500 uM; type: functional
Outline: (§2)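 L6-GLUT4myc skeletal muscle cells were exposed to the reference agent at 500 µM. Glucose uptake was measured as fold increase and as percent stimulation relative to untreated control.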

L6 [5] = test: Induction of glucose uptake in rat L6 cells harboring GLUT4-myc assessed as glucose uptake at 500 uM relative to control; type: functional; outline: as §2
[6] = molecular target: T1, Solute carrier family 2, facilitated glucose transporter member 4 (Rattus norvegicus); test: Induction of GLUT4 translocation in rat L6 cells harboring GLUT4-myc assessed as fold change in increase of surface level GLUT4myc at 500 uM after 16 hrs; type: cell-based
Outline: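 L6-GLUT4myc myotubes were exposed for 16 h, and cell-surface GLUT4myc level was then measured. Experiments were done in triplicate and expressed as mean ± SE, with p relative to the unstimulated control.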

Compound | Activity (L6 [1]) [%] | other results
CCOC(=O)C(C)Oc1ccc(-c2nc3c(cnn3-c3ccc(F)cc3)c(=O)n2C)cc1 (configuration not stated) | 2.9 | –
CCOC(=O)CCCOc1ccc(-c2nc3c(cnn3-c3ccc(C)c(C)c3)c(=O)[nH]2)cc1 | 54 | Activity [2]: Active; fold change (FC) (L6 [3]): 1.54
CCOC(=O)C(C)Oc1ccc(-c2nc3c(cnn3-c3ccc(F)cc3F)c(=O)[nH]2)cc1 (configuration not stated) | -14.7 | –
CCOC(=O)COc1ccc(-c2nc3c(cnn3-c3ccc(F)cc3F)c(=O)[nH]2)cc1 | -1.6 | –
CCOC(=O)C(C)(C)Oc1ccc(-c2nc3c(cnn3-c3ccc(C)c(C)c3)c(=O)[nH]2)cc1 | 12.9 | –
CCOC(=O)C(C)Oc1ccc(-c2nc3c(cnn3-c3ccccc3)c(=O)[nH]2)cc1 (configuration not stated) | 34 | Activity [2]: Active; fold change (FC) (L6 [3]): 1.34
CCOC(=O)CCCOc1ccc(-c2nc3c(cnn3-c3ccc(OC)cc3)c(=O)[nH]2)cc1 | 10.4 | –
CCOC(=O)C(C)(C)Oc1ccc(-c2nc3c(cnn3-c3ccc(F)cc3F)c(=O)[nH]2)cc1 | -12.8 | –
CCOC(=O)CCCOc1ccc(-c2nc3c(cnn3-c3ccccc3)c(=O)[nH]2)cc1 | -8.3 | –
CCOC(=O)C(C)Oc1ccc(-c2nc3c(cnn3-c3ccc(C)c(C)c3)c(=O)[nH]2)cc1 (configuration not stated) | -17.2 | –
CCOC(=O)C(C)(C)Oc1ccc(-c2nc3c(cnn3-c3ccc(F)cc3)c(=O)[nH]2)cc1 | 0.6 | –
CCOC(=O)COc1ccc(-c2nc3c(cnn3-c3ccc(F)cc3)c(=O)[nH]2)cc1 | 23.7 | –
CN(C)C(=N)NC(=N)N [METFORMIN] | – | fold change (FC) (L6 [4]): 1.48; Activity (L6 [5]): 48%; fold change (FC) [6]: 1.45
CCOC(=O)C(C)(C)Oc1ccc(-c2nc3c(cnn3-c3ccc(OC)cc3)c(=O)[nH]2)cc1 | 5 | –
CCOC(=O)COc1ccc(-c2nc3c(cnn3-c3ccc(C)c(C)c3)c(=O)[nH]2)cc1 | -16.8 | –
CCOC(=O)COc1ccc(-c2nc3c(cnn3-c3ccccc3)c(=O)[nH]2)cc1 | -8.6 | –
CCOC(=O)C(C)(C)Oc1ccc(-c2nc3c(cnn3-c3ccccc3)c(=O)[nH]2)cc1 | 34.4 | Activity [2]: Active; fold change (FC) (L6 [3]): 1.34
CCOC(=O)C(C)Oc1ccc(-c2nc3c(cnn3-c3ccc(F)cc3)c(=O)[nH]2)cc1 (configuration not stated) | 0.6 | –
CCOC(=O)CCCOc1ccc(-c2nc3c(cnn3-c3ccc(F)cc3F)c(=O)[nH]2)cc1 | 2.9 | –
CCOC(=O)COc1ccc(-c2nc3c(cnn3-c3ccc(OC)cc3)c(=O)[nH]2)cc1 | 13.1 | –
CCOC(=O)CCCOc1ccc(-c2nc3c(cnn3-c3ccc(F)cc3)c(=O)[nH]2)cc1 | 6.4 | –
CCOC(=O)C(C)Oc1ccc(-c2nc3c(cnn3-c3ccc(OC)cc3)c(=O)[nH]2)cc1 (configuration not stated) | 34.4 | Activity [2]: Active; fold change (FC) (L6 [3]): 1.34
